Experimental findings from ChEMBL document CHEMBL4513216, “Probing the Open Global Health Chemical Diversity Library for Multistage-Active Starting Points for Next-Generation Antimalarials” (ACS Infect Dis, 2020) are described below.

The data set is described as follows: Toxicity liver stage against HepG2, at 10uM. In kind it is cell-based. Set-up: test concentration 10 uM, cell line HepG2-A16-CD81EGFP. Particulars: human, HepG2-A16-CD81EGFP cells; read-out: INHIBITION
The method in brief: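 Uninfected HepG2-A16-CD81EGFP cells, 3 × 10^3 per well, 1536-well, plated on prespotted compound at 10 μM final, parasite-free screening media added to match infected plates; puromycin 10 μM positive, DMSO 0.5% negative; run in parallel with 48 h PbLuc assay at 37 °C, 5% CO2; viability by CellTiter-Glo luminescence, normalized to controls.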

For the compound `CC(=O)N[C@@H]1CN(C(=O)c2cc(C)oc2C)C[C@H]1c1ccc(C)o1`, the cytotoxicity at 10 µM was -10.6%. Then `CCc1ncnc(N(C)CC2CCCCO2)c1F` (stereo unspecified), with 3.17%. Then `Cc1nnc(NCC(c2cccs2)N2CCCC2)c(C#N)c1C` (stereo unspecified), with -4.94%; and `CCCN(CCO)C(=O)C1CCC(=O)N(CCc2ccc(Cl)cc2)C1` (stereo unspecified), with -12.5%; and `O=C(Cc1ccccc1F)N1C[C@@H]2COC[C@]2(COc2cccnc2)C1`, with 9.29%. Then `CCS(=O)(=O)CCNC(=O)[C@@]12CNC[C@@H]1CN(C1CCCC1)C2`, with -20.3%; and `CCN1CC2(CCC1=O)CCN(Cc1cc(F)ccc1Cl)CC2`, with 6.58%; and `COc1cccc(CNC(=O)c2ccccc2-n2cnc(CN)c2)c1`, with -17%. For `Cc1csc2ncc(-c3ccnc(NC4CCOCC4)n3)c(=O)n12`, the cytotoxicity at 10 µM was -4.36%.

`COC(C(=O)N1CCN(c2cccc(Cl)c2)C(=O)C1)c1ccccc1` (stereo unspecified): the cytotoxicity at 10 µM is -9.09%.

As for `Cc1cc(C(=O)N2C[C@@H]3COC[C@]3(CN(C)C)C2)c(C)o1`, the cytotoxicity at 10 µM was -131%. As to `CCN1CCN(C2CCN(Cc3nc(-c4ccoc4)no3)CC2)C1=O`, the cytotoxicity at 10 µM is -7.39%. The same measure for `CCCNC(=O)c1ccc2c(c1)C(=O)N(CC(C)C)C2=O`: -10.2%; for `CCS(=O)(=O)N1CC[C@H]2CO[C@H](CN(C)C)[C@H]2C1`: -72%. Take `Cc1ccc(C(=O)N2CC3(CCCCC3)c3cc(C(=O)O)ccc32)cn1`: the cytotoxicity at 10 µM came out at 11.2%. Take `O=C(c1ccsc1)N1CCO[C@@H]2CN(Cc3ccco3)CC[C@@H]2C1`: the cytotoxicity at 10 µM is -98.6%. The same measure for `Oc1ccccc1-c1n[nH]c(C2CCCO2)n1` (stereo unspecified): -5.22%; for `NS(=O)(=O)c1ccc(CC(=O)N2CCCC(n3cccn3)C2)cc1` (stereo unspecified): -0.481%; for `c1ccc2c(N3CCCCC3Cn3cccn3)ncnc2c1` (stereo unspecified): -5.33%. Then `CCc1nnc2n1CCN(CC(=O)Nc1cc(C(C)(C)C)nn1C)C2`, with -5.77%; and `COC(=O)CCCN(C)C(c1cccnc1)c1ccc(F)cc1F` (stereo unspecified), with -0.665%; and `CN(C)S(=O)(=O)CCCOc1cccc(-n2ccnc2)c1`, with 14%. The same measure for `COCCN1C(=O)CC[C@@H]2[C@H]1CCN2C(=O)N(C)C`: 10.7%. As for `COc1ccnc(N2CCN(C(=O)c3cc(C4CC4)[nH]n3)CC2)n1`, the cytotoxicity at 10 µM is 6.85%.

In the case of `O=S(=O)(C1CC1)N1CCc2onc(COc3ccccn3)c2C1`, the cytotoxicity at 10 µM is -4.38%.

For `Cc1cc(C)n(CC(=O)N2CCC(NS(C)(=O)=O)CC2)n1`, the cytotoxicity at 10 µM was 3.18%.

As to `Cc1cc(NC(=O)NCC(c2ccc(C)o2)N2CCOCC2)n(C)n1` (stereo unspecified), the cytotoxicity at 10 µM is -32.5%. The same measure for `COc1cccc(SCC(=O)N2CCCC(N3CCCC3=O)C2)c1` (stereo unspecified): 6.16%; for `Cc1noc(-c2c[nH]nc2C2CCCN2C(=O)c2ccccc2)c1C` (stereo unspecified): -8.77%. Then `N#Cc1ccc(CN2CCN(C(=O)C3CCC3)[C@@H]3CS(=O)(=O)C[C@@H]32)cc1`, with -9.78%; and `Cc1ccc(-c2nc(CNC3CCc4ncnn4C3)no2)cc1` (stereo unspecified), with -1.43%; and `CC(C)c1nnc2n1CCN(C(=O)c1ccc(N(C)C)nn1)C2`, with -9.86%. Then `CC(C)c1nsc(N2CCSCC2)n1`, with -11.6%; and `CCCC(O)CN1CCC(=O)N(CCOC)Cc2cc3c(cc21)OCO3` (stereo unspecified), with 6.91%.

On to `Cc1cc(C2CCCN(CCS(=O)(=O)c3ccccc3)C2)n[nH]1` (stereo unspecified), for which the cytotoxicity at 10 µM is -16.7%. The same measure for `COCCCNC(=O)NCc1nc(C)c(C)o1`: 10.1%; for `CCO[C@H]1CC[C@H]2[C@H]1OCCN2C(=O)CC1=CCCCC1`: 1.75%; for `N[C@@H]1CC[C@@H]1NC(=O)c1ccccc1OC(F)(F)C(F)F`: 1.5%.

As for `Cc1cccc(N2CCN(c3ccn4c(=O)[nH]nc4n3)CC2)c1C`, the cytotoxicity at 10 µM was determined as 36%. Turning to `CN1CCCN(S(=O)(=O)c2cccc(C(=O)N3CCCCCC3)c2)CC1`, the cytotoxicity at 10 µM was -5.9%. The same measure for `O=C1COc2c(cccc2C(=O)N2CCCCC2Cn2cccn2)N1` (stereo unspecified): 4.07%; for `CC(C)(C)OC(=O)NC(C)(C)c1noc(CN2CCCCC2)n1`: 7.57%; for `C=C(C)COc1ccccc1NC(=O)N1CCCCC1CO` (stereo unspecified): -8.06%. The same measure for `Cc1ccc(CNc2cc3c(cc2Cl)NC(=O)CO3)cc1C`: 0.651%; for `O=C1CC(c2ccc(F)cc2)Cc2[nH]c(=O)c(C(=O)O)cc21` (stereo unspecified): -3.65%. The same measure for `C[C@H]1CN(C(=O)c2ccc[nH]2)C[C@@]12CCN(c1ccsc1)C2=O`: -77.4%; for `Cc1cc(=O)[nH]c(=O)n1COCc1ccccc1`: -12.5%.

Turning to `COc1cccc(C(=O)N2CCN(C(=O)CCCn3ccnc3)CC2)c1`, the cytotoxicity at 10 µM worked out at 3.82%. The same measure for `CCCn1cc(CN2CCC(c3[nH]ncc3S(C)(=O)=O)C2)cn1` (stereo unspecified): 4.27%; for `Cc1cn2c(n1)CCC(NC(=O)c1c[nH]c(C)n1)C2` (stereo unspecified): -0.361%. Regarding `COCCN1C[C@@H]2CN(c3ncc(F)cn3)C[C@@H]2C1=O`, the cytotoxicity at 10 µM turned out to be 9.49%. The same measure for `CCn1ccnc1CN1CCN(C(C)C(=O)N2CCCCCC2)CC1` (stereo unspecified): -7.01%; for `Cc1cnc(CN(Cc2ccccc2)CC2CCOCC2)cn1`: 15.6%; for `Cc1cc(=O)[nH]c(=O)n1-c1ccccc1Br`: 7.89%. As for `COc1ccc(CN(Cc2cc(C)no2)C2CC2)cc1`, the cytotoxicity at 10 µM was -3.71%. Turning to `CC(C)NC(=O)C1CN(Cc2ccc(F)cc2)CC12CCOCC2` (stereo unspecified), the cytotoxicity at 10 µM came out at 3.86%. Regarding `CN(C)CC1CN(Cc2coc(-c3cccc(F)c3)n2)CCO1` (stereo unspecified), the cytotoxicity at 10 µM was -17.2%. `CN1CCNC(=O)C12CCN(C(=O)c1ccc3[nH]c(=O)[nH]c3c1)CC2`: the cytotoxicity at 10 µM amounted to 0.5%. The same measure for `Cc1cccc(-c2ncc(CNC(C)CO)cn2)c1` (stereo unspecified): 2.16%; for `COc1ccc(OCc2nccc(-c3cc(C(=O)O)ccn3)n2)cc1`: -4.81%. Then `CN(C)S(=O)(=O)N1CCN(c2cc(-n3cccc3)ncn2)CC1`, with 0.781%. The same measure for `CN(C)c1ncccc1CNC(=O)N1CCN(C)c2ccccc2C1`: 4.72%; for `Cc1nc(N(C)C)nc2c1COCC21CCN(C(=O)C2CC2)C1` (stereo unspecified): 4.27%; for `CC(C)(C)n1cc(C(=O)NCCN2CCOCC2)c2cccnc21`: 2.14%. On to `O=C1NCCCCC1Sc1nnc(N2CCCC2)n1C1CC1` (stereo unspecified), for which the cytotoxicity at 10 µM turned out to be 1.4%. For the compound `O=C1NCCCCC1NC(=O)N1CCCc2cc(F)ccc21` (stereo unspecified), the cytotoxicity at 10 µM is -4.53%.

In the case of `Cc1ncncc1C(=O)NCCN1CCC(C)CC1`, the cytotoxicity at 10 µM is -8.76%. The same measure for `c1ccc(COCCN2CCc3[nH]cnc3C2c2ccco2)cc1` (stereo unspecified): -2.01%; for `Cc1ccc(C2CCCN2S(=O)(=O)N(C)Cc2nccn2C)o1` (stereo unspecified): -0.787%.

For the compound `Cc1ccc(CCN[C@@H]2c3ccccc3C3(CCNCC3)[C@H]2O)s1`, the cytotoxicity at 10 µM was -2.72%. The same measure for `CC(Cc1ccco1)NC(=O)Nc1ccc(N2CCOCC2)nc1` (stereo unspecified): 0.813%; for `Cc1ccc(-c2cc(CNC(=O)N3CCC(O)CC3)on2)cc1`: -4.62%. The same measure for `CCC(C(=O)Nc1ccc2c(C)n[nH]c2c1)N1CCCC1=O` (stereo unspecified): -48.9%; for `CCCc1nc(CN2CCCN(Cc3nccn3C)CC2)no1`: -3.33%; for `COc1ccc2c(c1)CCCN(C(C)C(=O)N1CCCC1)C2` (stereo unspecified): 10.9%. Then `CS(=O)(=O)NC1CCc2c(ccc(=O)n2CC2CC2)C1` (stereo unspecified), with 4.84%; and `Cc1ccc(NC(=O)NCCCc2n[nH]c(N)c2C#N)cc1`, with -4.71%; and `Cc1nc(N2CC[C@@H](c3ccc4ccccc4c3)[C@H](O)C2)no1`, with -3.65%. `COc1ccccc1CC1CCCN(CC(=O)NC2CC2)C1` (stereo unspecified): the cytotoxicity at 10 µM was 6.75%. The same measure for `CC1CC(=O)c2cnc3nc(N4CCOCC4)[nH]c(=O)c3c2C1` (stereo unspecified): 5.31%. Then `C=C(C)CN(CC)C(=O)Nc1ccccc1CN(C)C(C)=O`, with -9.6%; and `O=C(NCc1ccccc1)N1CCc2ncnc(NC3CC3)c2CC1`, with -100%. Then `Cc1cnc(CN(C)Cc2cccc(OC(F)(F)F)c2)cn1`, with 2.4%; and `COCCN(Cc1cnn(C)c1)Cc1ccc(C)o1`, with -0.0972%; and `Cc1cc(OCC(=O)N2CCCC(c3ccn[nH]3)C2)no1` (stereo unspecified), with 0.0241%. For the compound `CN(C)CCn1ccnc1C1CCCN(c2cc(N)ncn2)C1` (stereo unspecified), the cytotoxicity at 10 µM was -7.76%. Turning to `O=C1NC2(CCN(C(=O)Cc3ccsc3)CC2)CC1c1ccncc1` (stereo unspecified), the cytotoxicity at 10 µM came out at 5.06%. Then `CCN(Cc1c(F)cccc1F)C(=O)c1ccncc1O`, with -1.22%; and `CC1(c2ccccc2)CCCN(Cc2cncn2C2CCCC2)C1` (stereo unspecified), with 16.3%; and `CC(CN1CCCC1=O)NC(=O)Nc1ccccc1Cn1cccn1` (stereo unspecified), with -1.33%. With `Cc1cc2cc(CNC(=O)c3cnn4c3OCCC4)ccc2[nH]1`, the cytotoxicity at 10 µM is 6.59%. Then `Cc1ncc(C(=O)Nc2cncnc2N(C)C)c(Cl)c1Cl`, with 0.776%. The same measure for `COCCN(C)C(=O)c1nc2c(s1)CCCN2S(C)(=O)=O`: -143%; for `OCCCN1CCOC(c2ccc(F)cc2)C1` (stereo unspecified): -7.09%; for `COc1ccc2cc(CN(C)CCc3cn[nH]c3)c(=O)[nH]c2c1`: 0.363%. The same measure for `COc1c[nH]c(C(=O)Nc2nc(C(C)(C)C)cs2)cc1=O`: -49.6%.
